Results: ChEMBL document CHEMBL4190233, “Exploring the cycloheptathiophene-3-carboxamide scaffold to disrupt the interactions of the influenza polymerase subunits and obtain potent anti-influenza activity” (Eur J Med Chem, 2017)

Key:
[1] = tested on: Influenza A virus; test: Antiviral activity against Influenza A virus A/PR/8/34 (H1N1) infected in MDCK cells measured after 48 hrs post infection by plaque reduction assay; format: functional, organism-based; conditions: A/Puerto Rico/8/1934(H1N1)
Procedure, shortened: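 MDCK cells, 5 x 10⁵/well, grown 24 h at 37 °C, washed in serum-free DMEM, then infected with A/PR/8/34 (Cambridge lineage) at 40 PFU/well for 1 h at 37 °C. Medium held TPCK-trypsin 1 μg/mL and 0.14% BSA, with compound at varied concentrations or DMSO. Overlay was the same medium plus 1.2% Avicel. At 48 h cells were formaldehyde-fixed and toluidine-blue stained. Plaques were counted against DMSO (100%).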

[2] = Cytotoxicity against MDCK cells assessed as reduction in cell viability after 48 hrs by MTT assay; format: cell-based, Canis lupus familiaris; conditions: dog
Procedure, shortened: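 MDCK cells, 2 x 10⁴/well, grown 24 h, then exposed to serial compound dilutions or DMSO in DMEM/10% FBS for 48 h at 37 °C. MTT (5 mg/mL in PBS) was added for 4 h, then cells were lysed in solubilization solution overnight at 37 °C and read at 620 nm.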

[3] = target: PA/PB1 (Influenza A virus (A/Puerto Rico/8/1934(H1N1)), UniProt P03431+P03433); test: Inhibition of Influenza A virus 6His-tagged PA (239 to 716 residues)/GST-tagged PB1 (1 to 25 residues) protein-protein interaction expressed in Escherichia coli measured after overnight incubation by ELISA
[4] = Therapeutic index, ratio of CC50 for MDCK cells to EC50 for Influenza A virus A/PR/8/34 (H1N1) infected in MDCK cells; format: toxicity, cell-based; conditions: dog, read-out: Ratio CC50/EC50

Structure (SMILES) | EC50 [1] [µM] | CC50 at 48 h [2] [µM] | IC50 [3] [µM] | selectivity ratio [4]
Nc1ccc(C(=O)Nc2sc3c(c2C(=O)Nc2ccccn2)CCCCC3)cc1 | 0.26 | > 250 | 65 | –
O=C(Nc1sc2c(c1C(=O)Nc1ccccc1O)CCCCC2)c1ccccn1 | 8.2 | > 250 | 118 | –
O=C(Nc1sc2c(c1C(=O)NCc1ccccn1)CCCCC2)c1ccccc1O | > 100 | > 250 | 33 | –
O=C(Nc1sc2c(c1C(=O)Nc1ccccc1)CCCCC2)c1ccccc1O | 30 | > 250 | 58 | –
NC(=O)c1ncn([C@@H]2O[C@H](CO)[C@@H](O)[C@H]2O)n1 [RIBAVIRIN] | 10 | > 250 | – | –
COc1ccccc1NC(=O)c1c(NC(=O)c2ccc(Cl)cc2)sc2c1CCCCC2 | 24 | > 250 | 45 | –
O=C(Nc1sc2c(c1C(=O)Nc1ccccn1)CCCCC2)c1cccc(O)c1 | 22 | 248 | 23 | –
CC(C)NC(=O)c1c(NC(=O)c2ccccc2O)sc2c1CCCCC2 | > 100 | > 250 | > 200 | –
COc1ccccc1C(=O)Nc1sc2c(c1C(=O)Nc1ccc(Cl)cc1)CCCCC2 | 82 | > 250 | 78 | –
O=C(Nc1sc2c(c1C(=O)NC1CCCCC1)CCCCC2)c1ccccc1O | > 100 | 172 | 114 | –
O=C(Nc1sc2c(c1C(=O)Nc1ccccc1O)CCCCC2)c1ccc(Cl)cc1 | 1.8 | 28 | 26 | –
Nc1ccccc1C(=O)Nc1sc2c(c1C(=O)Nc1ccccn1)CCCCC2 | 101 | > 250 | > 200 | –
CSCC[C@H](N)C(=O)N[C@@H](CC(=O)O)C(=O)N[C@H](C(=O)N[C@@H](CC(N)=O)C(=O)N1CCC[C@H]1C(=O)N[C@H](C(=O)N[C@@H](CC(C)C)C(=O)N[C@@H](CC(C)C)C(=O)N[C@@H](Cc1ccccc1)C(=O)N[C@@H](CC(C)C)C(=O)N[C@@H](CCCCN)C(=O)N[C@H](C(=O)N1CCC[C@H]1C(=O)N[C@@H](C)C(=O)N[C@@H](CCC(N)=O)C(=O)O)C(C)C)[C@@H](C)O)C(C)C | 41 | > 100 | – | –
O=C(Nc1sc2c(c1C(=O)N1CCN(c3ccccn3)CC1)CCCCC2)c1ccccc1O | > 100 | 145 | 197 | –
O=C(Nc1sc2c(c1C(=O)Nc1ccc(Cl)cc1)CCCCC2)c1ccccc1O | 1.2 | > 250 | 18 | > 200
O=C(Nc1sc2c(c1C(=O)NCc1ccccc1)CCCCC2)c1ccccc1O | > 100 | 172 | 191 | –
O=C(Nc1sc2c(c1C(=O)Nc1nccs1)CCCCC2)c1ccccc1O | 0.18 | > 250 | 69 | > 1390
CN1CCN(C(=O)c2c(NC(=O)c3ccccc3O)sc3c2CCCCC3)CC1 | 94 | > 250 | > 200 | –
COc1ccccc1C(=O)Nc1sc2c(c1C(=O)Nc1ccccn1)CCCCC2 | 86 | 147 | 22 | –
CC(C)(C)NC(=O)c1c(NC(=O)c2ccccc2O)sc2c1CCCCC2 | > 100 | > 250 | 156 | –
O=C(Nc1sc2c(c1C(=O)Nc1ccccn1)CCCCC2)c1ccccc1O | 2.6 | > 250 | 15 | > 96
O=C(Nc1sc2c(c1C(=O)Nc1ccc(F)cc1)CCCCC2)c1ccccc1O | 1.2 | > 250 | 20 | > 200
O=C(Nc1sc2c(c1C(=O)Nc1ccccn1)CCCCC2)c1ccc(O)cc1 | 19 | > 250 | 26 | –
